Where “and” joins values, the source holds several entries; their conditions need not be identical. Equal values may be shown once.
Tested on: HEK-293T
Assay: Multiplex assay against HEK293T
Format: toxicity, cell-based
Conditions: human, number of replicates 2
Procedure, shortened: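 On a CQ1 microscope at 37°C and 5% CO2, live cells were imaged after compound addition. They had been stained at seeding with Hoechst33342, BioTracker Green Microtubule Cytoskeleton Dye, MitoTracker Red and Annexin V Alexa Fluor 680. CellPathfinder machine-learning gating assigned cells to Hoechst high-intensity objects or normal cells, normal cells to healthy, pyknosed or fragmented nuclei, and pyknosed cells to mitotic or apoptotic. Tubulin, mitochondrial-mass and membrane-permeability phenotypes are per cents of healthy-nucleus cells.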

[1] = 12 h, 1 µM, compound concentration 1 uM
[2] = 12 h, 10 µM, compound concentration 10 uM
[3] = 24 h, 1 µM, compound concentration 1 uM
[4] = 24 h, 10 µM, compound concentration 10 uM
[5] = 48 h, 1 µM, compound concentration 1 uM
[6] = 48 h, 10 µM, compound concentration 10 uM

## COCCN1CCN(CCn2ccc(Nc3ncc4c(n3)-c3c(nn(C)c3-c3ccccc3)C[C@H]4C)n2)CC1
[1]
  Population Apoptotic (%): 55% and 57%
  Population Fragmented Nuclei (%): 2% and 5%
  Population Healthy Nuclei (%): 86% and 79%
  Population Hoechst High Intensity Objects (%): 14% and 13%
  Population Membrane Permeable-Phenotype (%): 3%
  Population Mitochondria Different-Phenotype (%): 44% and 55%
  Population Mitotic Cells (%): 44% and 42%
  Population Normal (%): 85% and 86%
  Population Pyknosed Nuclei (%): 11% and 15%
  Population Tubulin-Different-Phenotype (%): 73% and 85%
  Total Cell Count: 402 and 361
[2]
  Population Apoptotic (%): 66% and 76%
  Population Fragmented Nuclei (%): 5%
  Population Healthy Nuclei (%): 76% and 78%
  Population Hoechst High Intensity Objects (%): 21% and 20%
  Population Membrane Permeable-Phenotype (%): 2%
  Population Mitochondria Different-Phenotype (%): 65% and 76%
  Population Mitotic Cells (%): 33% and 23%
  Population Normal (%): 78% and 79%
  Population Pyknosed Nuclei (%): 18% and 16%
  Population Tubulin-Different-Phenotype (%): 94% and 95%
  Total Cell Count: 332 and 297
[3]
  Population Apoptotic (%): 48% and 64%
  Population Fragmented Nuclei (%): 7% and 3%
  Population Healthy Nuclei (%): 86% and 90%
  Population Hoechst High Intensity Objects (%): 15% and 17%
  Population Membrane Permeable-Phenotype (%): 1% and 2%
  Population Mitochondria Different-Phenotype (%): 30% and 33%
  Population Mitotic Cells (%): 52% and 35%
  Population Normal (%): 84% and 82%
  Population Pyknosed Nuclei (%): 6%
  Population Tubulin-Different-Phenotype (%): 74% and 75%
  Total Cell Count: 473 and 331
[4]
  Population Apoptotic (%): 71% and 78%
  Population Fragmented Nuclei (%): 5% and 2%
  Population Healthy Nuclei (%): 72% and 83%
  Population Hoechst High Intensity Objects (%): 25% and 24%
  Population Membrane Permeable-Phenotype (%): 1% and 2%
  Population Mitochondria Different-Phenotype (%): 71% and 75%
  Population Mitotic Cells (%): 28% and 21%
  Population Normal (%): 74% and 75%
  Population Pyknosed Nuclei (%): 22% and 14%
  Population Tubulin-Different-Phenotype (%): 90% and 92%
  Total Cell Count: 250 and 217
[5]
  Population Apoptotic (%): 73% and 30%
  Population Fragmented Nuclei (%): 12% and 8%
  Population Healthy Nuclei (%): 84% and 87%
  Population Hoechst High Intensity Objects (%): 27% and 18%
  Population Membrane Permeable-Phenotype (%): 4% and 2%
  Population Mitochondria Different-Phenotype (%): 5% and 10%
  Population Mitotic Cells (%): 26% and 70%
  Population Normal (%): 72% and 81%
  Population Pyknosed Nuclei (%): 3% and 4%
  Population Tubulin-Different-Phenotype (%): 63% and 68%
  Total Cell Count: 864 and 570
[6]
  Population Apoptotic (%): 66%
  Population Fragmented Nuclei (%): 7% and 6%
  Population Healthy Nuclei (%): 89% and 82%
  Population Hoechst High Intensity Objects (%): 24% and 20%
  Population Membrane Permeable-Phenotype (%): 0% and 4%
  Population Mitochondria Different-Phenotype (%): 49% and 51%
  Population Mitotic Cells (%): 33%
  Population Normal (%): 75% and 79%
  Population Pyknosed Nuclei (%): 3% and 10%
  Population Tubulin-Different-Phenotype (%): 86% and 82%
  Total Cell Count: 245 and 220

## C[C@@H](Oc1cc(-n2cnc3ccc(OC4CCN(C)CC4)cc32)sc1C(N)=O)c1ccccc1Cl [GSK-579289A]
[1]
  Population Apoptotic (%): 49% and 50%
  Population Fragmented Nuclei (%): 4% and 2%
  Population Healthy Nuclei (%): 79% and 81%
  Population Hoechst High Intensity Objects (%): 7% and 8%
  Population Membrane Permeable-Phenotype (%): 8% and 3%
  Population Mitochondria Different-Phenotype (%): 27% and 24%
  Population Mitotic Cells (%): 50%
  Population Normal (%): 93% and 91%
  Population Pyknosed Nuclei (%): 16%
  Population Tubulin-Different-Phenotype (%): 88% and 90%
  Total Cell Count: 686 and 707
[2]
  Population Apoptotic (%): 72% and 75%
  Population Fragmented Nuclei (%): 2% and 1%
  Population Healthy Nuclei (%): 79% and 84%
  Population Hoechst High Intensity Objects (%): 19% and 10%
  Population Membrane Permeable-Phenotype (%): 7% and 3%
  Population Mitochondria Different-Phenotype (%): 69% and 73%
  Population Mitotic Cells (%): 27% and 25%
  Population Normal (%): 80% and 89%
  Population Pyknosed Nuclei (%): 17% and 13%
  Population Tubulin-Different-Phenotype (%): 82% and 85%
  Total Cell Count: 381 and 356
[3]
  Population Apoptotic (%): 41% and 65%
  Population Fragmented Nuclei (%): 1% and 3%
  Population Healthy Nuclei (%): 75%
  Population Hoechst High Intensity Objects (%): 8% and 7%
  Population Membrane Permeable-Phenotype (%): 2% and 0%
  Population Mitochondria Different-Phenotype (%): 55% and 62%
  Population Mitotic Cells (%): 58% and 34%
  Population Normal (%): 91% and 92%
  Population Pyknosed Nuclei (%): 22% and 21%
  Population Tubulin-Different-Phenotype (%): 93% and 95%
  Total Cell Count: 585 and 584
[4]
  Population Apoptotic (%): 78% and 69%
  Population Fragmented Nuclei (%): 7% and 6%
  Population Healthy Nuclei (%): 75% and 79%
  Population Hoechst High Intensity Objects (%): 23% and 16%
  Population Membrane Permeable-Phenotype (%): 1%
  Population Mitochondria Different-Phenotype (%): 88% and 75%
  Population Mitotic Cells (%): 21% and 30%
  Population Normal (%): 76% and 84%
  Population Pyknosed Nuclei (%): 16% and 14%
  Population Tubulin-Different-Phenotype (%): 66% and 80%
  Total Cell Count: 362 and 350
[5]
  Population Apoptotic (%): 68% and 63%
  Population Fragmented Nuclei (%): 3% and 4%
  Population Healthy Nuclei (%): 85% and 83%
  Population Hoechst High Intensity Objects (%): 6% and 13%
  Population Membrane Permeable-Phenotype (%): 1% and 0%
  Population Mitochondria Different-Phenotype (%): 67%
  Population Mitotic Cells (%): 31% and 36%
  Population Normal (%): 93% and 86%
  Population Pyknosed Nuclei (%): 10% and 11%
  Population Tubulin-Different-Phenotype (%): 89% and 90%
  Total Cell Count: 471 and 559
[6]
  Population Apoptotic (%): 67% and 73%
  Population Fragmented Nuclei (%): 12% and 11%
  Population Healthy Nuclei (%): 61% and 68%
  Population Hoechst High Intensity Objects (%): 20% and 22%
  Population Membrane Permeable-Phenotype (%): 4% and 3%
  Population Mitochondria Different-Phenotype (%): 78% and 68%
  Population Mitotic Cells (%): 32% and 26%
  Population Normal (%): 79% and 77%
  Population Pyknosed Nuclei (%): 26% and 19%
  Population Tubulin-Different-Phenotype (%): 55% and 65%
  Total Cell Count: 453 and 440

From ChEMBL document CHEMBL5303300, “EUbOPEN Chemogenomics Library - Multiplex” (2023)
